ChEMBL document CHEMBL1138767, “Macrocyclic inhibitors for peptide deformylase: a structure-activity relationship study of the ring size” (J Med Chem, 2004)
Values after ≈ are worked out from the molar mass of the structure shown.

Tests used:
Escherichia coli = assay: The compound was tested in vitro for antibacterial activity against Escherichia coli; assay type: functional
Procedure, shortened: (§1)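 Broth microdilution per NCCLS M7-A5 in cation-adjusted Mueller–Hinton broth; 5% lysed horse blood added for streptococci, Haemophilus Test Medium for Haemophilus. Inoculum ~5 × 10^5 CFU/mL from 16–20 h plate cultures. Twofold dilutions, final 0.03–32 µg/mL. Incubated 16–20 h at 35–37 °C (Haemophilus and Streptococcus: 24 h, 5% CO2). MIC is the lowest concentration with no visible growth, read visually.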

Peptide deformylase [1] = biological target: T1, Peptide deformylase (Escherichia coli, UniProt Q9JN24); assay: Inhibitory effect against Escherichia coli peptide deformylase (PDF) by DPPI assay
T1 sequence (Q9JN24 whole entry): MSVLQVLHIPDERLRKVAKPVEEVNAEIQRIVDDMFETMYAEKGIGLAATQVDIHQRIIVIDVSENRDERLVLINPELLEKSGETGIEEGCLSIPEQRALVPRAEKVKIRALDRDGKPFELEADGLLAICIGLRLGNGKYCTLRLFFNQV
Procedure, shortened: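 E. coli PDF (Co(II) cofactor) assayed continuously at room temperature in 50 mM Hepes, 10 mM NaCl, 5 mM DTT, pH 7.0. Read at 360 nm, initial rates from <30 s, no-PDF background subtracted. K_I from Michaelis–Menten fit.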

Peptide deformylase [2] = biological target: T1, Peptide deformylase; assay: Inhibitory effect against Escherichia coli peptide deformylase (PDF) by AAP assay
Procedure, shortened: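 E. coli PDF (Co(II) cofactor) 8 nM preincubated with 0–300 nM inhibitor 2 h on ice in 50 mM Hepes pH 7.0, 150 mM NaCl, 100 μM BSA. Reaction started at room temperature with 80 μM f-ML-pNA for 10 min, heat-quenched at 95 °C, then coupled with AAP. A405 measured, no-PDF background subtracted, conversion <20%. K_I* from Michaelis–Menten fit.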

[3] = biological target: T2, Peptide deformylase (Escherichia coli) (UniProt Q9JN24); assay: Inhibition constant against Escherichia coli Peptide deformylase (PDF)
T2 sequence (whole entry): T1 sequence (Q9JN24 whole entry)

[4] = biological target: T2, Peptide deformylase (Escherichia coli); assay: The inhibition constant was measured against Escherichia coli PDF (Peptide deformylase) by diluting a preformed EI* complex into a assay buffer containing f-Met-Lys-AMC and DPPI
Procedure, shortened: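 E. coli PDF (Co(II) form) at 40–160 nM and inhibitor at 80–200 nM, preincubated 2 h on ice in 50 mM Hepes pH 7.0, 10 mM NaCl, 5 mM DTT with 100 µM BSA. Then diluted 10-fold into the same buffer with 270 µM f-Met-Lys-AMC and 0.1 U DPPI. Recovery of activity followed continuously at 360 nm; k6 taken from progress curves.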

Bacillus subtilis = assay: The compound was tested in vitro for antibacterial activity against Bacillus subtilis
Enterococcus faecalis = assay: The compound was tested in vitro for antibacterial activity against Enterococcus faecalis(ATCC 29212); assay type: functional; procedure, shortened: as §1
Moraxella catarrhalis = assay: The compound was tested in vitro for antibacterial activity against Moraxella catarrhalis (ATCC 37054); assay type: functional; procedure, shortened: as §1
Staphylococcus aureus = assay: The compound was tested in vitro for antibacterial activity against Staphylococcus aureus (ATCC 29213); assay type: functional; procedure, shortened: as §1
Haemophilus influenzae = assay: The compound was tested in vitro for antibacterial activity against Haemophilus influenzae (ATCC 31517); assay type: functional; procedure, shortened: as §1
Streptococcus pneumoniae [5] = assay: The compound was tested in vitro for antibacterial activity against Streptococcus pneumoniae (ATCC 6301); assay type: functional; procedure, shortened: as §1
Streptococcus pneumoniae [6] = assay: The compound was tested in vitro for antibacterial activity against Streptococcus pneumoniae (ATCC 6303); assay type: functional; procedure, shortened: as §1
Streptococcus pneumoniae [7] = assay: The compound was tested in vitro for antibacterial activity against Streptococcus pneumoniae (ATCC 49619); assay type: functional; procedure, shortened: as §1
[8] = biological target: T3, Interstitial collagenase (Homo sapiens) (UniProt P03956); assay: Inhibition of MMP-1 (matrix metalloprotease) at 10 uM
T3 sequence (whole entry): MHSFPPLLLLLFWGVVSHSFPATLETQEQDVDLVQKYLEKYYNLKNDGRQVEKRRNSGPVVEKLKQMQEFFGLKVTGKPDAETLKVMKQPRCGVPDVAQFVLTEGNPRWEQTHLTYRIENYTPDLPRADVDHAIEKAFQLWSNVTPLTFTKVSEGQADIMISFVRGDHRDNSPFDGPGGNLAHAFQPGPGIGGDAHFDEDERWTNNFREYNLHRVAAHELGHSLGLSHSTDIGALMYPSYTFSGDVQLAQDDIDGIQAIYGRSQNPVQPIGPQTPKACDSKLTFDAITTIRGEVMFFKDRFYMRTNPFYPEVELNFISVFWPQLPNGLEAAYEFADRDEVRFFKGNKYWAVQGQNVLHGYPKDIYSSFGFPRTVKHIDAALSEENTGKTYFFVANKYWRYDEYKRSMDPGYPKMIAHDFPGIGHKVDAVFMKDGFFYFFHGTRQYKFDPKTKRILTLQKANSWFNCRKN
Procedure, shortened: (§2)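 Human MMP-1, -2, -3 or -9 (0.10 µg, added last to start the reaction) in 100 mM Tris, 100 mM NaCl, 10 mM CaCl2, 0.04% Brij-35. Contained 15 µM fluorogenic peptide substrate (Mca-P-K-G-Dpa-A-R-NH2 for MMP-1/-2) and inhibitor at 0, 1 or 10 µM. Remaining activity monitored continuously by fluorescence, excitation 320 nm, emission 405 nm.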

[9] = biological target: Stromelysin-1 (Homo sapiens) (UniProt P08254); assay: Inhibition of MMP-3 (matrix metalloprotease) at 10 uM; procedure, shortened: as §2
Chain of Stromelysin-1 (Homo sapiens) (P08254 100-477 limits assumed): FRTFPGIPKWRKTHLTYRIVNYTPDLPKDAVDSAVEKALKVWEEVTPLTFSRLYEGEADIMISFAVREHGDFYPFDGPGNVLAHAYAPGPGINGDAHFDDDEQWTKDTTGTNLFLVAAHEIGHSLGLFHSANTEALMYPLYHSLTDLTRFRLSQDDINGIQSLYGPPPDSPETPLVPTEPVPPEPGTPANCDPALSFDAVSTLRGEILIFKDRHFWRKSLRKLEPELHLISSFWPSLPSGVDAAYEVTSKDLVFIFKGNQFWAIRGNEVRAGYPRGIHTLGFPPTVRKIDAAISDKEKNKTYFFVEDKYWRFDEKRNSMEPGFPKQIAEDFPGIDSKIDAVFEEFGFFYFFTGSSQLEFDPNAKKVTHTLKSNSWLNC

[10] = biological target: Matrix metalloproteinase-9 (Homo sapiens) (UniProt P14780); assay: Inhibition of MMP-9 (matrix metalloprotease) at 10 uM; procedure, shortened: as §2
Chain of Matrix metalloproteinase-9 (Homo sapiens) (P14780 whole entry): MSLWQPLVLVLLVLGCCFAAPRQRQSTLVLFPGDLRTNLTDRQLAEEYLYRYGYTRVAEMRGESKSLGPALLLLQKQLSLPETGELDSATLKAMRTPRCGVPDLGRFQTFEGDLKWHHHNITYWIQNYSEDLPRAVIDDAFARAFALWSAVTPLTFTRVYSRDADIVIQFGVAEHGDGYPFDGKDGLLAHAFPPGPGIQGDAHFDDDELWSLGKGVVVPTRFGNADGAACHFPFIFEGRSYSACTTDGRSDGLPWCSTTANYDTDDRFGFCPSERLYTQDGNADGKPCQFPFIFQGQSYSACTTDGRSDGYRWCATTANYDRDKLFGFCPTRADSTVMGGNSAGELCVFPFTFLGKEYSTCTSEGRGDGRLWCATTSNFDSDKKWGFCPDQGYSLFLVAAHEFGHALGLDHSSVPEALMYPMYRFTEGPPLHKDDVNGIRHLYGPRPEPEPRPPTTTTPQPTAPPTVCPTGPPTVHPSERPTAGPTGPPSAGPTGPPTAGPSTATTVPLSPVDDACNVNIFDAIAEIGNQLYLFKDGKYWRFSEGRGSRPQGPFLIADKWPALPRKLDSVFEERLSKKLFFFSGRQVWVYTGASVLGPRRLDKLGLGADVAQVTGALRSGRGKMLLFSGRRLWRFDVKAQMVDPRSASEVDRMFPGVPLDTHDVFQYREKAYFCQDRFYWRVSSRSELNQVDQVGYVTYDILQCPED

[11] = biological target: T3, Interstitial collagenase (Homo sapiens); assay: Inhibition of MMP-1 (matrix metalloprotease) at 1 uM; procedure, shortened: as §2
[12] = biological target: 72 kDa type IV collagenase (Homo sapiens) (UniProt P08253); assay: Inhibition of MMP-2 (matrix metalloprotease) at 10 uM; procedure, shortened: as §2
Chain of 72 kDa type IV collagenase (Homo sapiens) (P08253 110-660 limits assumed): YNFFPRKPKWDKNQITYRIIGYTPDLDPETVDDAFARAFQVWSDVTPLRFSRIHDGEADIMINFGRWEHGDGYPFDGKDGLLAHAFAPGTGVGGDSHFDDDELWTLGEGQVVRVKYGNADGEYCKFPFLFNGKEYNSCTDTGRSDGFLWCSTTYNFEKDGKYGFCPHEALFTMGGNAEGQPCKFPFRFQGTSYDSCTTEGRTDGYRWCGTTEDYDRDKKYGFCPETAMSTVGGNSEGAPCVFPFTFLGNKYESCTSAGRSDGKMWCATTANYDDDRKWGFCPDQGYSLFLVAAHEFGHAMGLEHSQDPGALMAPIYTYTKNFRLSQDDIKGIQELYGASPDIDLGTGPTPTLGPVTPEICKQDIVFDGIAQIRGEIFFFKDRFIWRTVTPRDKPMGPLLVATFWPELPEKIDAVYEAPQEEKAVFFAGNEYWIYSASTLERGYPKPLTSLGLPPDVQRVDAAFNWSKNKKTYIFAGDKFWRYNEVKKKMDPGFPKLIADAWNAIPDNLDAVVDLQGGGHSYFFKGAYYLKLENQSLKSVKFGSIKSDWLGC

[13] = biological target: Stromelysin-1 (Homo sapiens) (UniProt P08254); assay: Inhibition of MMP-3 (matrix metalloprotease) at 1 uM; procedure, shortened: as §2
[14] = biological target: Matrix metalloproteinase-9 (Homo sapiens) (UniProt P14780); assay: Inhibition of MMP-9 (matrix metalloprotease) at 1 uM; procedure, shortened: as §2
[15] = biological target: 72 kDa type IV collagenase (Homo sapiens) (UniProt P08253); assay: Inhibition of MMP-2 (matrix metalloprotease) at 1 uM; procedure, shortened: as §2

SMILES | MIC90 (Escherichia coli) [µg/mL] | Ki (Peptide deformylase [1]) [nM] | Ki (Peptide deformylase [2]; read-out: Ki) [nM] | K5 [3] | K6 [4] | MIC90 (Bacillus subtilis) [µg/mL] | inhibition [8] [%] | inhibition [9] [%] | inhibition [10] [%] | inhibition [11] [%] | inhibition [12] [%] | inhibition [13] [%] | inhibition [14] [%] | inhibition [15] [%] | also measured
CC(C)(C)[C@@H]1NC(=O)[C@@H](CN(O)C=O)CCCCCCCCCCNC1=O | > 12 | 96 | 0.23 | 1.6 min⁻¹ | 0.0037 min⁻¹ | 0.2 (≈ 0.521 µM) |  |  |  |  |  |  |  |  | 
NCCCC[C@@H]1NC(=O)[C@@H](CN(O)C=O)CCCCCCCCCCCCCCNC1=O | > 32 |  | 36 | 0.11 min⁻¹ | 0.018 min⁻¹ | > 32 | 7 | 6 | 5 | 1 | 15 | 0 | 4 | 6 | MIC90 (Enterococcus faecalis): 32 µg/mL (≈ 70.4 µM); MIC90 (Moraxella catarrhalis): 1 µg/mL (≈ 2.2 µM); MIC90 (Staphylococcus aureus): 32 µg/mL (≈ 70.4 µM); MIC90 (Haemophilus influenzae): 32 µg/mL (≈ 70.4 µM); MIC90 (Streptococcus pneumoniae [5]): > 32 µg/mL; MIC90 (Streptococcus pneumoniae [6]): > 32 µg/mL; MIC90 (Streptococcus pneumoniae [7]): > 32 µg/mL
CCCC[C@H](CN(O)C=O)C(=O)N[C@@H](CCCCN)C(=O)Nc1ccccc1 |  | 23 |  | No Slow-Binding Behaviour | No Slow-Binding Behaviour |  | 97 | 73 | 89 | 50 | 55 | 68 | 54 | 34 | Ki (Peptide deformylase [2]): No Slow-Binding Behaviour
CC(C)(C)[C@@H]1NC(=O)[C@@H](CN(O)C=O)CCCCCCCCNC1=O | > 24 | 63 | 13.7 | 0.02 min⁻¹ | 0.0061 min⁻¹ | 1.4 (≈ 3.94 µM) | 1 | 20 | 11 | 0 | 15 | 3 | 8 | 10 | 
NCCCC[C@@H]1NC(=O)[C@@H](CN(O)C=O)CCCCCCCCCNC1=O | 4 (≈ 10.4 µM) | 92 | 3 | 0.12 min⁻¹ | 0.0042 min⁻¹ | ~8 (≈ 20.8 µM) |  |  |  |  |  |  |  |  | 
CC(C)(C)[C@@H]1NC(=O)[C@@H](CN(O)C=O)CCCCCCCCCCCCCCNC1=O | > 24 |  | 25 | 1 min⁻¹ | 0.01 min⁻¹ | ~16 (≈ 36.4 µM) | 8 | 4 | 6 | 7 | 0 | 3 | 4 | 0 | MIC90 (Enterococcus faecalis): > 32 µg/mL; MIC90 (Moraxella catarrhalis): < 0.03 µg/mL; MIC90 (Staphylococcus aureus): > 32 µg/mL; MIC90 (Haemophilus influenzae): > 32 µg/mL; MIC90 (Streptococcus pneumoniae [5]): 8 µg/mL (≈ 18.2 µM); MIC90 (Streptococcus pneumoniae [6]): 4 µg/mL (≈ 9.1 µM); MIC90 (Streptococcus pneumoniae [7]): 8 µg/mL (≈ 18.2 µM)
CC(C)(C)[C@@H]1NC(=O)[C@@H](CN(O)C=O)CCCCCCCCCNC1=O |  | 109 | 0.33 | 1.2 min⁻¹ | 0.0038 min⁻¹ | 0.7 (≈ 1.89 µM) | 14 | 9 | 9 | 7 | 8 | 3 | 5 | 4 | MIC90 (Enterococcus faecalis): > 32 µg/mL; MIC90 (Moraxella catarrhalis): 0.62 µg/mL (≈ 1.68 µM); MIC90 (Staphylococcus aureus): 16 µg/mL (≈ 43.3 µM); MIC90 (Haemophilus influenzae): 0.5 µg/mL (≈ 1.35 µM); MIC90 (Streptococcus pneumoniae [5]): 4 µg/mL (≈ 10.8 µM); MIC90 (Streptococcus pneumoniae [6]): 2 µg/mL (≈ 5.41 µM); MIC90 (Streptococcus pneumoniae [7]): 4 µg/mL (≈ 10.8 µM)
CC(=O)NCCCC[C@@H]1NC(=O)[C@@H](CN(O)C=O)CCCCCCCCCNC1=O |  | 710 | 12 | 0.28 min⁻¹ | 0.0048 min⁻¹ |  | 13 | 8 | 8 | 3 | 20 | 0 | 8 | 17 | 
CCCC[C@H](CN(O)C=O)C(=O)N[C@H](C(=O)N(C)C)C(C)(C)C |  | 11 |  | No Slow-Binding Behaviour | No Slow-Binding Behaviour |  |  |  |  |  |  |  |  |  | Ki (Peptide deformylase [2]): No Slow-Binding Behaviour
CC(C)(C)[C@@H]1NC(=O)[C@@H](CN(O)C=O)CCCCCCCCCCCNC1=O | > 24 | 77 | 0.22 | 0.5 min⁻¹ | 0.0015 min⁻¹ | 0.08 (≈ 0.201 µM) |  |  |  |  |  |  |  |  | 
CCCCCCNC(=O)[C@H](CCCCN)NC(=O)[C@H](CCCCC)CN(O)C=O |  |  |  | No Slow-Binding Behaviour | No Slow-Binding Behaviour |  | 100 | 99 | 94 | 50 | 98 | 81 | 61 | 73 | Ki (Peptide deformylase [2]): No Slow-Binding Behaviour
